Results from paper PMC2800315 (Japanese Journal of Clinical Oncology, 2009).

How the values were obtained:
[1] = Safety and tolerability, adverse events; format: in vivo, Japanese patients
Method in brief: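 Open-label 3+3 dose escalation with daily oral dosing up to 10 mg/day in 28-day cycles. Adverse events monitored throughout and graded by NCI CTCAE v3.0, recorded until 28 days after stopping. DLT: grade ≥3 haematologic or non-haematologic event, or grade ≥3 lab abnormality, within the first 4 weeks and suspected drug-related. Antiemetic and anti-hyperlipidaemia therapy allowed.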

esophagogastric cancer = details: one esophagogastric cancer patient, daily dose of 5 mg; cited from earlier work
advanced solid tumors = assay: Tumor response according to RECIST; format: in vivo, Japanese patients
Method in brief: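 Patients had ≥1 measurable lesion and took continuous once-daily oral dosing in 28-day cycles, continued until progression. Tumour assessed by RECIST every 2 months and at study end. Outcomes summarised descriptively.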

[2] = 673 renal transplant patients; cited from earlier work
[3] = 5 mg/day (n = 3), G3/4, all courses
[4] = 10 mg/day (n = 3), G1/2, all courses
[5] = 10 mg/day (n = 3), G3/4, all courses
[6] = Total, all doses and grades, all courses
[7] = one patient with esophageal carcinoma, 10 mg/day, day 58

Structure (SMILES): CO[C@H]1C[C@@H]2CC[C@@H](C)[C@@](O)(O2)C(=O)C(=O)N2CCCC[C@H]2C(=O)O[C@H]([C@H](C)C[C@@H]2CC[C@@H](OCCO)[C@H](OC)C2)CC(=O)[C@H](C)/C=C(\C)[C@@H](O)[C@@H](OC)C(=O)[C@H](C)C[C@H](C)/C=C/C=C/C=C/1C [RAD001, everolimus]
- Number of patients with adverse event: Thrombocytopenia [1, 3]: 0
- Number of patients with adverse event: Weight decreased [1, 3]: 0
- Number of patients with adverse event: Anemia [1, 4]: 1
- Number of patients with adverse event: Anorexia [1, 4]: 1
- Number of patients with adverse event: Diarrhea [1, 4]: 0
- Number of patients with adverse event: Elevated ALT or AST [1, 4]: 0
- Number of patients with adverse event: Fatigue [1, 4]: 0
- Number of patients with adverse event: Glucose tolerance impaired [1, 4]: 0
- Number of patients with adverse event: Hemorrhage [1, 4]: 0
- Number of patients with adverse event: Hyperglycemia [1, 4]: 0
- Number of patients with adverse event: Hypertension [1, 4]: 0
- Number of patients with adverse event: Leukopenia [1, 4]: 0
- Number of patients with adverse event: Mucosal inflammation [1, 4]: 2
- Number of patients with adverse event: Nausea [1, 4]: 1
- Number of patients with adverse event: Neutropenia [1, 4]: 0
- Number of patients with adverse event: Pneumonitis [1, 4]: 0
- Number of patients with adverse event: Rash [1, 4]: 3
- Number of patients with adverse event: Stomatitis [1, 4]: 0
- Number of patients with adverse event: Thrombocytopenia [1, 4]: 3
- Number of patients with adverse event: Weight decreased [1, 4]: 1
- Number of patients with adverse event: Anemia [1, 5]: 0
- Number of patients with adverse event: Anorexia [1, 5]: 0
- Number of patients with adverse event: Diarrhea [1, 5]: 0
- Number of patients with adverse event: Elevated ALT or AST [1, 5]: 0
- Number of patients with adverse event: Fatigue [1, 5]: 1
- Number of patients with adverse event: Glucose tolerance impaired [1, 5]: 0
- Number of patients with adverse event: Hemorrhage [1, 5]: 1
- Number of patients with adverse event: Hyperglycemia [1, 5]: 1
- Number of patients with adverse event: Hypertension [1, 5]: 0
- Number of patients with adverse event: Leukopenia [1, 5]: 0
- Number of patients with adverse event: Mucosal inflammation [1, 5]: 0
- Number of patients with adverse event: Nausea [1, 5]: 0
- Number of patients with adverse event: Neutropenia [1, 5]: 0
- Number of patients with adverse event: Pneumonitis [1, 5]: 0
- Number of patients with adverse event: Rash [1, 5]: 0
- Number of patients with adverse event: Stomatitis [1, 5]: 1
- Number of patients with adverse event: Thrombocytopenia [1, 5]: 0
- Number of patients with adverse event: Weight decreased [1, 5]: 0
- Dosage recommended for further development ([1]; Japanese patients with advanced solid malignancies): 10 mg/day
- Number of patients with adverse event: Anemia [1, 6]: 1
- Number of patients with adverse event: Anorexia [1, 6]: 4
- Number of patients with adverse event: Diarrhea [1, 6]: 2
- Number of patients with adverse event: Elevated ALT or AST [1, 6]: 2
- Number of patients with adverse event: Fatigue [1, 6]: 2
- Number of patients with adverse event: Glucose tolerance impaired [1, 6]: 1
- Number of patients with adverse event: Hemorrhage [1, 6]: 1
- Number of patients with adverse event: Hyperglycemia [1, 6]: 1
- Number of patients with adverse event: Hypertension [1, 6]: 1
- Number of patients with adverse event: Leukopenia [1, 6]: 3
- Number of patients with adverse event: Mucosal inflammation [1, 6]: 2
- Number of patients with adverse event: Nausea [1, 6]: 2
- Number of patients with adverse event: Neutropenia [1, 6]: 1
- Number of patients with adverse event: Pneumonitis [1, 6]: 1
- Number of patients with adverse event: Rash [1, 6]: 4
- Number of patients with adverse event: Stomatitis [1, 6]: 2
- Number of patients with adverse event: Thrombocytopenia [1, 6]: 5
- Number of patients with adverse event: Weight decreased [1, 6]: 2
- Hyperlipidemia ([1]; all cohorts): not observed
- Dose-limiting toxicities (DLTs) ([1]; first cycle of treatment (28 days), 2.5, 5.0 or 10.0 mg/day): not observed
- Pneumonitis, grade ([1]; one patient with colon cancer, 5 mg/day, after 142 days of therapy): grade 2
- Hyperglycemia, grade ([1]; one patient with colorectal cancer, 10 mg/day, day 98): Grade 3
- Fatigue, grade [1, 7]: Grade 3
- Stomatitis, grade [1, 7]: Grade 3
- Anorexia, all grades, patients ([1]; overall, nine patients): 44%
- Leukopenia, all grades, patients ([1]; overall, nine patients): 33%
- Rash, all grades, patients ([1]; overall, nine patients): 44%
- Thrombocytopenia, all grades, patients ([1]; overall, nine patients): 56%
- Tumor response (esophagogastric cancer): partial response
- Patients with marked tumor shrinkage (advanced solid tumors; daily dose of 10 mg, esophageal and gastric cancer): two of three
- Duration of partial response (advanced solid tumors; patient with gastric adenocarcinoma and liver metastases, 10 mg/day): > 4 months
- Difference in clearance between Asian and Caucasian patients [2]: no significant differences
